Results taken from ChEMBL document CHEMBL1131135, “Substituted 4-acylpyrazoles and 4-acylpyrazolones: synthesis and multidrug resistance-modulating activity” (J Med Chem, 1998).

How the values were obtained:
L5178Y = experiment: Compound was tested for inhibition of rhodamine 123 efflux in mdr 1 transfectant L5178Y VMDRI C.06 mouse lymphoma cells; format: functional, cell-based
Outline: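 Cells at 1 × 10⁶/mL in RPMI1640 preloaded with rhodamine 123 (final 0.2 μg/mL, 0.53 μmol/L) for 15 min at 37 °C, then resuspended in 37 °C medium with modulator (eight concentrations, 1:2.5 serial dilution, 3 nM–500 μM). Aliquots taken at 0, 30, 60, 90, 120 s into ice-cold verapamil stop solution. Read by flow cytometry, 5000 events. Vmax/Km from exponential fit, parental-line diffusion subtracted. EC50 from dose–response, mean of ≥5 experiments.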

[1] = molecular target: ATP-dependent translocase ABCB1 (Homo sapiens, UniProt P08183); experiment: Compound was tested for inhibition of daunomycin efflux in the resistant human T-lymphoblast cell line CEM vcr1000.; format: functional, cell-based, CCRF-CEM
Sequence of ATP-dependent translocase ABCB1 (P08183 whole entry): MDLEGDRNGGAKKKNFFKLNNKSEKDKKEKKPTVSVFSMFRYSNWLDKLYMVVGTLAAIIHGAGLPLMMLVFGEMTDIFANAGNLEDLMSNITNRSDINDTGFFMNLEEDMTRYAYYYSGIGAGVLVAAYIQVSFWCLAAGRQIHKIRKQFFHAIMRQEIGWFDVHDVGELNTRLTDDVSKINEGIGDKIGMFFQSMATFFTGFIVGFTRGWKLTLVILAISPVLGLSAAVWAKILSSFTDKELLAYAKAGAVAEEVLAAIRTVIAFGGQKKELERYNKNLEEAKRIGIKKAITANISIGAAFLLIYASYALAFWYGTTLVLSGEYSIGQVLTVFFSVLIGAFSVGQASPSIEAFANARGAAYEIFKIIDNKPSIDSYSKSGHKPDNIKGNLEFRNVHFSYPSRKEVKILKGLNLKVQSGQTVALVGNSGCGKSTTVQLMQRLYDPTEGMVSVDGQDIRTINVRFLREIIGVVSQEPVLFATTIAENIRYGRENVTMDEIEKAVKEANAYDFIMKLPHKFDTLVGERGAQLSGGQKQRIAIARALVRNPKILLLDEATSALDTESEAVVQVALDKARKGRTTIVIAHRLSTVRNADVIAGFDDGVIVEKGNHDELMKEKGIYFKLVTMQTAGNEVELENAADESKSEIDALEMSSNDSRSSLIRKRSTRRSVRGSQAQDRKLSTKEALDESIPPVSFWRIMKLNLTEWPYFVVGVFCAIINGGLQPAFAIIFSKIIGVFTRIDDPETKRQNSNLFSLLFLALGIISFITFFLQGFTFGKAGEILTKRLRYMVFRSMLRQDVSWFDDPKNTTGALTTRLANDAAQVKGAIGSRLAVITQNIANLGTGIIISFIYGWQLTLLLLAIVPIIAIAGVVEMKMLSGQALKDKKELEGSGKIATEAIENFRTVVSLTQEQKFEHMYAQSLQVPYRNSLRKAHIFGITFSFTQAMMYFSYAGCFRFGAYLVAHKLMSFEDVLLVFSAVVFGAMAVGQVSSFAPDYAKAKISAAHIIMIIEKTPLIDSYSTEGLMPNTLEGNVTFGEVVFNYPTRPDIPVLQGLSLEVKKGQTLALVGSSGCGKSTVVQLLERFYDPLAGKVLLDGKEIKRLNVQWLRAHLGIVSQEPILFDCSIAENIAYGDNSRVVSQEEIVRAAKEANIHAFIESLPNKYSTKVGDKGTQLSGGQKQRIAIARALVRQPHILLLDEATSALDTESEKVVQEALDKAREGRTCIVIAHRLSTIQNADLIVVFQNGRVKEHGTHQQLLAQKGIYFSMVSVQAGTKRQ

| Compound | EC50 (L5178Y) [µM] | EC50 [1] [µM] |
| --- | --- | --- |
| CCCNCC(O)Cn1c(C)c(C(=O)c2ccccc2)c(=O)n1-c1ccccc1 (centres undefined) | 64.5 | 28.2 |
| CCCNc1c(C(=O)CCc2ccccc2)c(C)nn1-c1ccccc1 |  | 8.38 |
| CCCCNCC(O)Cn1c(C)c(C(=O)CCc2ccccc2)c(=O)n1-c1ccccc1 (centres undefined) | 4.02 | 2.69 |
| Cc1c(C(=O)c2ccccc2)c(=O)n(-c2ccccc2)n1CC(O)CNC(C)C (centres undefined) | 226 | 83.2 |
| Cc1c(C(=O)c2cccs2)c(=O)n(-c2ccccc2)n1CC(O)CNC(C)C (centres undefined) | 648 | 123 |
| Cc1c(C(=O)c2ccccc2)c(=O)n(C)n1CC(O)CN(C(C)C)C(C)C (centres undefined) |  | 24.1 |
| Cc1c(C(=O)c2ccccc2)c(=O)n(-c2ccccc2)n1CC(O)CN(C(C)C)C(C)C (centres undefined) | 21.9 | 12.6 |
| Cc1ccccc1N1CCN(CC(O)Cn2c(C)c(C(=O)CCc3ccccc3)c(=O)n2-c2ccccc2)CC1 (centres undefined) |  | 0.21 |
| Cc1nn(C)c(OCC(O)CN(C(C)C)C(C)C)c1C(=O)c1ccccc1 (centres undefined) |  | 1.21 |
| CCC/N=C(\CCc1ccccc1)c1c(C)[nH]n(-c2ccccc2)c1=O |  | 3.79 |
| CCC/N=C(\c1ccccc1)c1c(C)[nH]n(C)c1=O |  | 273 |
| CC1=NN(c2ccccc2)C(=O)/C1=C(/c1ccccc1)N1CCN(c2ccccc2C)CC1 |  | 0.68 |
| Cc1ccccc1N1CCN(CC(O)Cn2c(C)c(C(=O)c3ccccc3)c(=O)n2-c2ccccc2)CC1 (centres undefined) | 2.43 | 0.89 |
| Cc1c(C(=O)c2cccs2)c(=O)n(-c2ccccc2)n1CC(O)CNC(C)(C)C (centres undefined) | 94.7 | 72.4 |
| CCCNCC(O)Cn1c(C)c(C(=O)c2cccs2)c(=O)n1-c1ccccc1 (centres undefined) | 174 | 72.4 |
| Cc1c(C(=O)CCc2ccccc2)c(=O)n(-c2ccccc2)n1CC(O)CNC(C)C (centres undefined) | 34.2 | 11.8 |
| Cc1c(C(=O)c2ccccc2)c(=O)n(-c2ccccc2)n1CC(O)CNC(C)(C)C (centres undefined) | 168 | 81.3 |
| Cc1nn(-c2ccccc2)c(OCC(O)CN(C(C)C)C(C)C)c1C(=O)c1ccccc1 (centres undefined) | 2.22 | 1.06 |
| CCCNCC(O)Cn1c(C)c(C(=O)CCc2ccccc2)c(=O)n1-c1ccccc1 (centres undefined) | 15.2 | 6.31 |
| CCCNc1c(C(=O)c2ccccc2)c(C)nn1-c1ccccc1 |  | 11 |
| Cc1c(C(=O)CCc2ccccc2)c(=O)n(-c2ccccc2)n1CC(O)CNC(C)(C)C (centres undefined) | 17.8 | 7.76 |
